Experimental data taken from ChEMBL document CHEMBL1132256, “Structure-activity relationships for substituted bis(acridine-4-carboxamides): a new class of anticancer agents” (J Med Chem, 1999).

Tests used:
[1] = tested on: CAKI-1; test: inhibitory activity against renal tumor […] cell line.; assay type: functional; details: Homo sapiens
Outline: (§1)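 Tested in the NCI human cell line panel. GI50 = drug concentration (nM) giving growth inhibition to 50% of controls; values below 10 nM were taken as 10 nM in calculations.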

[2] = tested on: HCT-116; test: inhibitory activity against colon HCT116 cell line.; assay type: functional; details: Homo sapiens; outline: as §1
[3] = tested on: HT-29; test: inhibitory activity against colon HT-29 cell line.; assay type: functional; details: Homo sapiens; outline: as §1
[4] = tested on: Jurkat; test: Concentration required to inhibit 50% growth of human Jurkat cells; assay type: functional, cell-based
Outline: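 Jurkat leukemia (JLC) cells seeded at 3.75 × 10^3 cells/well and exposed to drug for 4 days; growth measured by sulforhodamine assay. IC50 = drug concentration (nM) reducing cell number to 50% of control cultures. Independent assays in duplicate, coefficients of variation ca. 25%.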

[5] = tested on: MCF7; test: inhibitory activity against multi drug resistant MCF cell line.; assay type: functional; details: Homo sapiens, in the assay text read “MCF7 cell line” for “multi drug resistant MCF cell line”; outline: as §1
[6] = tested on: Lewis lung carcinoma cell line; test: Inhibitory activity of tested against Murine Lewis lung carcinoma; assay type: functional, cell-based; details: Mus musculus
Outline: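 Lewis lung carcinoma (LLTC) cells at 10^3 cells/well, 4-day continuous drug exposure, growth read by sulforhodamine assay. IC50 (nM) = concentration giving 50% of control cell number. Duplicate independent assays, CV ca. 25%.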

[7] = tested on: NCI/ADR-RES; test: inhibitory activity against multi drug resistant NCI/ADR cell line.; assay type: functional; details: Homo sapiens; outline: as §1
[8] = tested on: P388; test: Inhibitory activity against Murine […]; assay type: functional, cell-based; details: Mus musculus
Outline: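 Murine P388 leukemia cells seeded at 4.5 × 10^3 cells/well, cultured 3 days with drug; growth measured by [3H]TdR uptake. IC50 = drug concentration (nM) reducing cell number to 50% of controls. Independent assays in duplicate, CV ca. 25%.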

[9] = tested on: SK-OV-3; test: inhibitory activity against ovarian carcinoma SKOV3 cell line.; assay type: functional; details: Homo sapiens; outline: as §1
[10] = tested on: Jurkat; test: Ratio of inhibitory activity against amsacrine resistant jurkat cells to inhibitory activity against wild type human jurkat cells; assay type: functional
Outline: (§2)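 Wild-type Jurkat (JLC) and its amsacrine-resistant (JLA) or doxorubicin-resistant (JLD) sublines each seeded at 3.75 × 10^3 cells/well, 4 days with drug, sulforhodamine read-out. IC50 (nM) for 50% of control cell number; ratio = resistant-line IC50 divided by JLC IC50. Duplicate assays, CV ca. 25%.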

[11] = tested on: Jurkat; test: Ratio of inhibitory activity against doxorubicin resistant jurkat cells to inhibitory activity against wild type human jurkat cells; assay type: functional; outline: as §2

Row | GI50 [2] [µM] | GI50 [3] [µM] | IC50 [4] [µM] | GI50 [5] [µM] | IC50 [6] [µM] | IC50 [8] [µM] | GI50 [9] [µM] | Structure (SMILES) | GI50 [1] [µM] | GI50 [7] [µM] | Ratio [10] | Ratio [11]
1 | 5.06 | 1.62 | 2.54 | 1.02 | 1.08 | 1.23 | 12 | CN(CCCNC(=O)c1cccc2cc3cccc(-c4ccccc4)c3nc12)CCCNC(=O)c1cccc2cc3cccc(-c4ccccc4)c3nc12 | 12 | 1.79 | 0.5 | 0.8
2 | 0.446 | 1.43 | 1.29 | 3.03 | 2.4 | 3.5 | 13 | Cc1ccc2cc3ccccc3nc2c1C(=O)NCCCN(C)CCCNC(=O)c1c(C)ccc2cc3ccccc3nc12 | 6.36 | 16 | 0.9 | 1
3 | 0.216 | 0.12 | 0.238 | 0.614 | 0.123 | 0.75 | 1.07 | CN(CCCNC(=O)c1cccc2cc3c(Cl)cccc3nc12)CCCNC(=O)c1cccc2cc3c(Cl)cccc3nc12 | 0.45 | 0.624 | 0.8 | 1.2
4 | < 0.01 | < 0.01 | 0.041 | 0.054 | 0.014 | 0.17 | 1.17 | Cc1ccc(C(=O)NCCCN(C)CCCNC(=O)c2ccc(C)c3cc4ccccc4nc23)c2nc3ccccc3cc12 | 0.042 | 0.077 | 0.6 | 1
5 | 0.012 | 0.034 | 0.275 | 0.19 | 0.073 | 0.27 | 1.18 | Cc1ccc2nc3c(C(=O)NCCCN(C)CCCNC(=O)c4cccc5cc6cc(C)ccc6nc45)cccc3cc2c1 | 0.268 | 0.48 | 0.9 | 1.1
6 | 0.032 | 0.033 | 0.115 | 0.079 | 0.039 | 0.24 | 1.26 | CN(CCCNC(=O)c1cccc2cc3cccc(C(F)(F)F)c3nc12)CCCNC(=O)c1cccc2cc3cccc(C(F)(F)F)c3nc12 | 0.6 | 1.29 | 0.85 | 1.1
7 | 0.014 | 0.031 | 0.033 | 0.167 | 0.008 | 0.046 | 12 | CN(CCCNC(=O)c1cccc2cc3cccc(Cl)c3nc12)CCCNC(=O)c1cccc2cc3cccc(Cl)c3nc12 | 0.0959 | 1.2 | 0.55 | 1
8 | 0.013 | 0.06 | 0.071 | 0.174 | 0.016 | 0.18 | 0.594 | Cc1cccc2nc3c(C(=O)NCCCN(C)CCCNC(=O)c4cccc5cc6c(C)cccc6nc45)cccc3cc12 | 0.058 | 1.04 | 0.7 | 1
9 | < 0.01 | < 0.01 | 0.051 | 0.013 | 0.013 | 0.066 | 11 | CN(CCCNC(=O)c1cccc2cc3ccc(Cl)cc3nc12)CCCNC(=O)c1cccc2cc3ccc(Cl)cc3nc12 | < 0.01 | 0.274 | 0.5 | 0.9
10 | < 0.01 | < 0.01 | 0.049 | < 0.01 | 0.035 | 0.016 | 0.845 | CN(CCCNC(=O)c1cccc2cc3cccc(F)c3nc12)CCCNC(=O)c1cccc2cc3cccc(F)c3nc12 | 0.034 | 0.093 | 0.6 | 0.9
11 | < 0.01 | < 0.01 | 0.11 | 0.024 | 0.03 | 0.13 | 8.57 | CN(CCCNC(=O)c1cccc2cc3ccccc3nc12)CCCNC(=O)c1cccc2cc3ccccc3nc12 | 0.014 | 0.408 | 0.7 | 0.8
